Compound activity (PubChem)
Shown are actives, neighbours in structure and some others; about 2.6% of the full set was active somewhere.
HTRA1 inh – HTRA1 serine protease inhibitors, primary screen, biochemical, fluorescence polarization, HTS; inhibition, % at 5.96 µM; recombinant HTRA1, FP-rhodamine activity-based probe; Q92743; AID 504803, 2011; 340,000 compounds, 0.5% hits; in the data active = inhibition above about 36%;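 also: 0% = enzyme with DMSO and 100% = wells lacking enzyme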
SIAE inh – human SIAE inhibitors, primary screen, biochemical, fluorescence polarization, FP-Rh probe, 1536-well HTS | SIAE FP-Rh probe binding | inhibition, % at 9.66 µM | 370,000 compounds, 0.69% hits | AID 1053197, 2014;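 active = inhibition above a cutoff: mean of compounds within the control limits plus 3 SD of those, cut at about 17% in these data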;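 also: 0% = plate median of compound wells and 100% = probe without SIAE protein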
ABHD4 inh – ABHD4 inhibitors, primary screen, biochemical, fluorescence polarization, mouse; 370,000 compounds, 0.54% hits; purified mABHD4, FP-Rh probe fluorescence polarization; (Lyso)-N-acylphosphatidylethanolamine lipase (Mus musculus), Q8VD66; inhibition, % at 8.92 µM; AID 720543, 2013;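 active = inhibition exceeding the mean over every tested compound plus 3 SD, cut at about 30% in these data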;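 also: 0% = plate median of compound wells and 100% = S159A mutant with DMSO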
Target sequence (Q8VD66 whole entry, looked up): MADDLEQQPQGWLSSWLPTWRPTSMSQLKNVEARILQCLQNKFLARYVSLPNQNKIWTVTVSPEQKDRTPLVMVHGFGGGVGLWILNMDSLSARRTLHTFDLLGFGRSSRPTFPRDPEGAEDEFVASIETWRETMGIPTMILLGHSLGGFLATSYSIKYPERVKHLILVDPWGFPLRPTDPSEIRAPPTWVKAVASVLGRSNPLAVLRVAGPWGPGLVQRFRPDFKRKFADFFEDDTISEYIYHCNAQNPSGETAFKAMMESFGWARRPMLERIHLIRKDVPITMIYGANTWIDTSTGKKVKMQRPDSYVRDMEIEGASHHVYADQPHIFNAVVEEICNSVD
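Material: mouse ABHD4 enzyme, wild type; Benchmarks: S159A mutant high control, sample median low control; Buffer or medium: HEPES pH 7.0, NaCl, Pluronic buffer; Signal: fluorescence polarization; Read-out: percent inhibition of probe binding, normalized to plate controls; Timing: pre-incubation 45 min, probe exposure 60 min, at 25 °C; Dosing: 8.92 µM, single dose.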
TCR CD3 inh – inhibitors of human TCR-CD3 interaction, primary screen, biochemical, fluorescence, TAMRA-labeled TCR probe; 360,000 compounds, 0.37% hits; T-cell receptor (TCR); inhibition, % at 9.4 µM;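 also: recombinant mutant TCR 2C K166C tagged with TAMRA read by polarization; 0% = receptor in buffer alone and 100% = receptor with positive control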
PRMT1 FP inh – PRMT1 methyltransferase inhibitors, primary screen, biochemical, fluorescence polarization; 370,000 compounds, 1.3% hits; recombinant PRMT1, activity-based probe fluorescence polarization; inhibition, % at 2.79 µM; AID 652257, 2013; Protein arginine N-methyltransferase 1 (Homo sapiens), Q99873;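 active = inhibition above about 21% made by adding two undisclosed values, limit read from the data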
Target sequence (Q99873 whole entry, looked up): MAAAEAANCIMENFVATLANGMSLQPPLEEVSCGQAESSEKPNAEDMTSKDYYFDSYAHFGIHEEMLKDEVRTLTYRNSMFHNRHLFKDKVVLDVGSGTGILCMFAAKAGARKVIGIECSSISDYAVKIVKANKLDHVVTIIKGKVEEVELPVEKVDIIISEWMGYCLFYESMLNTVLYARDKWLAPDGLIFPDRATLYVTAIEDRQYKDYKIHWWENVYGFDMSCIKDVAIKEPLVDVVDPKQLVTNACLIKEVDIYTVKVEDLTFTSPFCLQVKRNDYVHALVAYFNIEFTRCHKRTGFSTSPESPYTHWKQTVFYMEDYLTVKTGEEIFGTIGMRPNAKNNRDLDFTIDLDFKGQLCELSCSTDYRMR
BSA TAMRA ctr – compounds interfering with TAMRA-BSA probe, counter-screen for TCR-CD3 interaction inhibitor project, biochemical, fluorescence, TAMRA-labeled BSA | AID 652035, 2013 | TAMRA-labeled BSA probe fluorescence counterscreen | shares compounds with TCR CD3 inh | 1,200 compounds, 10% hits | inhibition, % at 9.4 µM; in the data active = inhibition above about 23%;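 also: 0% = buffer low control and 100% = reference high control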
TCR-CD3 conf – TCR-CD3 interaction inhibitors, retest, confirmation, biochemical, fluorescence, TAMRA-labeled TCR probe | shares compounds with TCR CD3 inh | TAMRA-labeled TCR probe fluorescence binding assay | AID 652036, 2013 | inhibition, % at 9.4 µM | 1,200 compounds, 48% hits
* marks the source's active call; other numbers are inactive results; . = no result shown. Rule as the data show it, unless noted: active = inhibition above about 19%; inactive = the rest.

SMILES | HTRA1 inh | SIAE inh | ABHD4 inh | TCR CD3 inh | PRMT1 FP inh | BSA TAMRA ctr | TCR-CD3 conf
O=C(Nc1c2c(nn1-c1ccccc1)CS(=O)C2)c1ccco1 (stereo unspecified) | 2.9 | -7.7 | -5.0 | 0.1 | -6.7 | . | .
COc1ccccc1C(=O)NNC(=S)NC(=O)c1ccco1 | 4.3 | 6.1 | 2.3 | 21.5* | -1.0 | -8.7 | 13.9
O=C(COC(=O)C1=COCCO1)Nc1ccccc1 | 2.7 | -3.4 | -11.2 | -7.4 | 2.1 | . | .
C[C@H]1CN([C@@H](C)CO)C(=O)CCCn2cc(nn2)CO[C@@H]1CN(C)S(=O)(=O)c1ccccc1F | . | 2.5 | 0.9 | 0.9 | 0.3 | . | .
COC(=O)[C@]12C[C@H](CC(=O)NCc3cccc4ccccc34)C(=O)N(CCC3=CCCCC3)C1=C[C@H](COCc1ccccc1)O[C@@H]2C | . | -2.2 | 4.7 | -5.7 | 1.1 | . | .
C[C@H](CO)N1C[C@H](C)[C@@H](CN(C)C(=O)Nc2ccc(C(F)(F)F)cc2)Oc2ccc(NC(=O)Nc3ccc(C(F)(F)F)cc3)cc2C1=O | -165.4 | -110.1 | -157.1 | 76.0* | 2.2 | 24.5* | 48.0*
Cc1ccccc1NS(=O)(=O)c1ccc(-c2ccc(=O)[nH]n2)o1 | -3.5 | 3.6 | -0.6 | -4.3 | -2.4 | . | .
COc1ccc(NC(=O)CN(C)C(=O)/C=C/c2cn(-c3ccccc3)nc2-c2ccc(C)cc2)cc1 | -114.4 | -72.5 | -40.4 | 31.9* | -3.5 | 1.7 | 5.9
CCN1CCN(C(=O)/C=C/c2ccc(C(C)C)cc2)CC1 | -4.7 | 3.7 | 1.5 | -3.3 | 0.6 | . | .
C[C@@H]1CN([C@H](C)CO)C(=O)c2cc(NC(=O)Nc3ccc(C(F)(F)F)cc3)ccc2O[C@H]1CN(C)S(=O)(=O)c1ccccc1 | -113.5 | -174.1 | -131.6 | 29.5* | -0.6 | -1.8 | 14.9
O=C1NC[C@H](Cc2ccc(O)cc2)N(CCc2cccc(F)c2)C1=O | . | 1.2 | 1.6 | 64.0* | 17.1 | 4.5 | 2.9
O=[N+]([O-])c1cc(-c2cnc3ccccc3n2)ccc1Cl | -5.0 | -7.1 | -0.4 | -1.6 | 1.6 | . | .
O=C(CCCc1nc2ccccc2s1)N1CCN(c2ccccc2F)CC1 | -3.9 | 4.0 | -1.0 | 5.1 | -6.2 | . | .
COc1ncnc2c1NC1=C(S2)C(=NCCC(=O)O)CC(C)(C)C1 | 14.9 | -5.2 | 11.6 | 28.7* | 27.8* | 52.7* | 41.1*
Cc1ccc2c(CC(=O)NNC(=O)c3ccccc3O)coc2c1 | 28.1 | 5.0 | 13.3 | 20.5* | -2.5 | -11.2 | 20.9*
Cc1ccc(S(=O)(=O)NCCC(=O)N2CCCCCCC2)cc1 | 3.0 | 2.1 | 7.2 | -2.7 | -1.0 | . | .
CC(=O)/C(N=Nc1ccc(SC(F)F)cc1)=C(\C)O | -8.1 | -4.0 | -1.5 | 0.8 | 8.0 | . | .
O=C(NCc1ccc(C(=O)N2CCOCC2)cc1)c1cccc(Br)c1 | . | 5.1 | 5.9 | . | -1.2 | . | .
O=c1[nH]c(=S)[nH]c2nc(-c3ccccc3)cnc12 | 1.6 | 3.0 | 8.9 | -0.3 | 12.6 | . | .
COc1ccc(-c2cnnn2-c2ccc(NC(=O)c3ccc(S(=O)(=O)N4CCCCC4)cc3)cc2)cc1OC | -53.5 | -81.6 | -77.5 | 19.5* | 1.9 | 6.9 | 22.8*
CC(O)(c1cccnc1)c1nc(-c2cc(F)cc(F)c2)cs1 (stereo unspecified) | . | -1.6 | -3.0 | 0.3 | -1.6 | . | .
C[C@H]1[C@H](c2ccccc2)Oc2cccc(NCCc3ccccc3)c2S(=O)(=O)N1Cc1cccc(F)c1 | . | -10.8 | 1.2 | -2.6 | -0.9 | . | .
C[C@@H]1CN([C@@H](C)CO)C(=O)CCCn2cc(nn2)CO[C@H]1CN(C)C(=O)Nc1ccc2c(c1)OCO2 | . | 3.9 | 4.0 | 9.6 | 2.6 | . | .
CCCOc1ccc(C(=O)NNC(=S)NC(=O)c2ccco2)cc1 | 9.6 | 2.4 | 5.0 | 19.8* | 0.8 | -13.2 | 13.9
Cc1ccc(C(=O)CCC(=O)NNC(=O)c2ccccc2O)cc1 | 18.0 | 5.7 | 2.6 | 21.3* | 1.2 | -14.2 | 22.9*
SMILES | HTRA1 inh | SIAE inh | ABHD4 inh | TCR CD3 inh | PRMT1 FP inh | BSA TAMRA ctr | TCR-CD3 conf
Fc1ccccc1-c1nc(N2CCCCC2)c2ccccc2n1 | -9.8 | -4.7 | 1.8 | 27.9* | -0.2 | 14.2 | 6.6
S=c1[nH]nc([C@@H]2C[C@H]2c2ccccc2)n1-c1ccccc1Cl | -1.8 | -0.7 | 5.1 | -4.7 | 4.2 | . | .
CC(C)Cc1nc2sc3c(=O)[nH]cnc3c2c2c1CCCC2 | -4.8 | 1.7 | 6.5 | 20.0* | 0.2 | 4.5 | 7.4
Cc1ccc(S(=O)(=O)N2CCC(=O)N(C(CO)C(C)C)CC2)cc1 (stereo unspecified) | 6.1 | -4.5 | -2.2 | 103.4* | 2.1 | -3.0 | -2.9
CCc1cc2c(nc1CC)CCCN2S(=O)(=O)c1c(C)noc1C | . | -7.2 | 11.4 | -4.9 | 3.1 | . | .
Cc1ccc2nc(-c3ccccc3)cn2c1 | 0.2 | -0.1 | -3.0 | 5.0 | 0.1 | . | .
COc1ccc(-c2nn(-c3ccccc3)cc2/C=N/NC(=O)c2cccc(S(=O)(=O)Nc3ccccc3OC)c2)cc1 | -26.1 | -99.3 | -3.3 | 41.1* | 1.4 | 31.8* | 45.8*
Nc1nonc1C(=O)N/N=C/c1cc(Br)ccc1O | . | -1.8 | 14.6 | 22.6* | 3.6 | -8.1 | 19.7*
COc1ccc(C(=O)NC(CCSC)C(=O)NC2CC2)cc1 (stereo unspecified) | 4.3 | -0.8 | -0.1 | -3.8 | 0.5 | . | .
C[C@@H]1CN([C@H](C)CO)C(=O)c2cc(NC(=O)Nc3cccc4ccccc34)ccc2O[C@H]1CN(C)Cc1ccc(C(F)(F)F)cc1 | -51.4 | -66.5 | -25.3 | 24.8* | -2.7 | -2.3 | 3.6
Oc1ccc(/C=C/c2nc(-c3ccccc3O)n(-c3ccccc3)n2)cc1 | -10.2 | 2.0 | -25.6 | 46.4* | -0.8 | 3.3 | 3.0
COc1ccc(S(=O)(=O)N2CCOCC2)cc1C(=O)Nc1ccc(N2CCCCCC2)cc1 | 9.7 | 2.5 | 2.9 | 3.3 | 0.2 | . | .
Cc1ccc2[nH]c(C(=O)N/N=C/c3ccccc3O)c(C)c2c1 | 24.8 | 9.5 | 13.4 | 20.4* | 2.0 | -6.2 | 18.8
C/C(=N\OCc1nc2ccccc2c(=O)n1/N=C/c1cc(C)cc([N+](=O)[O-])c1O)c1ccccc1 | -0.2 | 10.9 | 8.5 | 39.1* | 0.1 | -5.7 | 49.8*
